Measured values from ChEMBL document CHEMBL1134286, “Novel erythromycin derivatives with aryl groups tethered to the C-6 position are potent protein synthesis inhibitors and active against multidrug-resistant respiratory pathogens” (J Med Chem, 2001).
Values after ≈ are worked out from the molar mass of the structure shown.

Experiments:
Type in all cases: functional
Staphylococcus aureus [1] = assay: Minimum inhibitory concentration against Staphylococcus aureus A 5177 MLSB-i
Summary of the method: (§1)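 MICs were determined by agar dilution following National Committee for Clinical Laboratory Standards recommendations. Values are in µg/mL.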

Staphylococcus aureus [2] = assay: Minimum inhibitory concentration against Staphylococcus aureus A 5278 MLSB-c; summary of the method: as §1
[3] = Minimum inhibitory concentration against Streptococcus pyogenes PIU2548 efflux; summary of the method: as §1
Streptococcus pneumoniae [4] = assay: Minimum inhibitory concentration against Streptococcus pneumoniae 5649 efflux; summary of the method: as §1
[5] = Minimum inhibitory concentration against Streptococcus pneumoniae 5737 MLSB; summary of the method: as §1
Streptococcus pneumoniae [6] = assay: Minimum inhibitory concentration against Streptococcus pneumoniae ATCC 6303 Ery-S; summary of the method: as §1
[7] = Minimum inhibitory concentration against Streptococcus pyogenes 930MLSB; summary of the method: as §1
Staphylococcus aureus [8] = assay: Minimum inhibitory concentration against Staphylococcus aureus ATCC 6538PEry-S; conditions: ATCC 6538P; summary of the method: as §1
[9] = Minimum inhibitory concentration against Streptococcus pyogenes EES 61 Ery-S; summary of the method: as §1
[10] = Minimum inhibitory concentration against Haemophilus influenzae DILL Amp-R; summary of the method: as §1

Compound | MIC (Staphylococcus aureus [1]) [µg/mL] | MIC (Staphylococcus aureus [2]) [µg/mL] | MIC [3] [µg/mL] | MIC (Streptococcus pneumoniae [4]) [µg/mL] | MIC [5] [µg/mL] | MIC (Streptococcus pneumoniae [6]) [µg/mL] | MIC [7] [µg/mL] | MIC (Staphylococcus aureus [8]) [µg/mL] | MIC [9] [µg/mL] | MIC [10] [µg/mL]
CC[C@H]1OC(=O)[C@H](C)C(=O)[C@H](C)[C@@H](O[C@@H]2O[C@H](C)C[C@H](N(C)C)[C@H]2O)[C@](C)(OC/C=C/c2cnc3ccccc3c2)C[C@@H](C)C(=O)[C@H](C)[C@H]2N(CCN(C)C)C(=O)O[C@]12C | 0.2 (≈ 0.239 µM) | > 100 | 2 (≈ 2.39 µM) | 2 (≈ 2.39 µM) | 4 (≈ 4.78 µM) | 0.125 (≈ 0.149 µM) | 32 (≈ 38.2 µM) | 0.39 (≈ 0.466 µM) | 0.03 (≈ 0.0358 µM) | 8 (≈ 9.56 µM)
CC[C@H]1OC(=O)[C@H](C)C(=O)[C@H](C)[C@@H](O[C@@H]2O[C@H](C)C[C@H](N(C)C)[C@H]2O)[C@](C)(OCCCc2ccccc2)C[C@@H](C)C(=O)[C@H](C)[C@@H](O)[C@]1(C)O | 6.2 (≈ 8.96 µM) | > 100 | 4 (≈ 5.78 µM) | 1 (≈ 1.45 µM) | 32 (≈ 46.2 µM) | 1 (≈ 1.45 µM) | 64 (≈ 92.5 µM) | 6.2 (≈ 8.96 µM) | 0.5 (≈ 0.723 µM) | > 64
CC[C@H]1OC(=O)[C@H](C)C(=O)[C@H](C)[C@@H](O[C@@H]2O[C@H](C)C[C@H](N(C)C)[C@H]2O)[C@](C)(OCCN)C[C@@H](C)C(=O)[C@H](C)[C@@H](O)[C@]1(C)O | 25 (≈ 40.5 µM) | > 100 | 12.5 (≈ 20.3 µM) | – | – | – | > 100 | 25 (≈ 40.5 µM) | 6.2 (≈ 10.1 µM) | –
C=CCO[C@]1(C)C[C@@H](C)C2=NCCN3C(=O)O[C@](C)([C@@H](CC)OC(=O)[C@H](C)C(=O)[C@H](C)[C@H]1O[C@@H]1O[C@H](C)C[C@H](N(C)C)[C@H]1O)[C@H]3[C@H]2C | 1.56 (≈ 2.35 µM) | > 100 | 4 (≈ 6.03 µM) | 0.5 (≈ 0.753 µM) | > 128 | 0.25 (≈ 0.377 µM) | > 128 | 1.56 (≈ 2.35 µM) | 0.25 (≈ 0.377 µM) | 32 (≈ 48.2 µM)
C=CCO[C@]1(C)C[C@@H](C)C(=O)[C@H](C)[C@@H](O)[C@](C)(O)[C@@H](CC)OC(=O)[C@H](C)C(=O)[C@H](C)[C@H]1O[C@@H]1O[C@H](C)C[C@H](N(C)C)[C@H]1O | 50 (≈ 81.5 µM) | > 100 | 32 (≈ 52.1 µM) | 8 (≈ 13 µM) | > 128 | 4 (≈ 6.52 µM) | > 128 | 12.5 (≈ 20.4 µM) | – | > 128
CC[C@H]1OC(=O)[C@H](C)C(=O)[C@H](C)[C@@H](O[C@@H]2O[C@H](C)C[C@H](N(C)C)[C@H]2O)[C@](C)(OCCNCCc2ccccc2)C[C@@H](C)C(=O)[C@H](C)[C@@H](O)[C@]1(C)O | 6.2 (≈ 8.6 µM) | > 100 | 8 (≈ 11.1 µM) | 4 (≈ 5.55 µM) | > 128 | 2 (≈ 2.77 µM) | > 128 | 6.2 (≈ 8.6 µM) | 2 (≈ 2.77 µM) | 64 (≈ 88.8 µM)
CC[C@H]1OC(=O)[C@H](C)C(=O)[C@H](C)[C@@H](O[C@@H]2O[C@H](C)C[C@H](N(C)C)[C@H]2O)[C@](C)(OC/C=C/c2cccc3cccnc23)C[C@@H](C)C(=O)[C@H](C)[C@H]2NC(=O)O[C@@]21C | 0.1 (≈ 0.131 µM) | > 100 | 0.5 (≈ 0.653 µM) | 0.5 (≈ 0.653 µM) | > 32 | 0.03 (≈ 0.0392 µM) | > 32 | 0.2 (≈ 0.261 µM) | 0.03 (≈ 0.0392 µM) | 8 (≈ 10.4 µM)
CC[C@H]1OC(=O)[C@H](C)C(=O)[C@H](C)[C@@H](O[C@@H]2O[C@H](C)C[C@H](N(C)C)[C@H]2O)[C@](C)(OC/C=C/c2cnc3ccccc3c2)C[C@@H](C)C(=O)[C@H](C)[C@H]2N(C)C(=O)O[C@]12C | 0.1 (≈ 0.128 µM) | > 100 | 0.25 (≈ 0.321 µM) | 0.25 (≈ 0.321 µM) | 1 (≈ 1.28 µM) | 0.03 (≈ 0.0385 µM) | 4 (≈ 5.13 µM) | 0.1 (≈ 0.128 µM) | 0.015 (≈ 0.0192 µM) | 4 (≈ 5.13 µM)
CC[C@H]1OC(=O)[C@H](C)C(=O)[C@H](C)[C@@H](O[C@@H]2O[C@H](C)C[C@H](N(C)C)[C@H]2O)[C@](C)(OCC2CC2c2cnc3ccccc3c2)C[C@@H](C)C(=O)[C@H](C)[C@H]2NC(=O)O[C@@]21C (some centres undefined) | 0.05 (≈ 0.0641 µM) | > 100 | 0.25 (≈ 0.321 µM) | 0.5 (≈ 0.641 µM) | 32 (≈ 41 µM) | 0.03 (≈ 0.0385 µM) | 4 (≈ 5.13 µM) | 0.05 (≈ 0.0641 µM) | 0.03 (≈ 0.0385 µM) | –
CC[C@H]1OC(=O)[C@H](C)C(=O)[C@H](C)[C@@H](O[C@@H]2O[C@H](C)C[C@H](N(C)C)[C@H]2O)[C@](C)(OC/C=C/c2ccc3ccccc3c2)C[C@@H](C)C(=O)[C@H](C)[C@H]2NC(=O)O[C@@]21C | 0.1 (≈ 0.131 µM) | > 100 | 1 (≈ 1.31 µM) | 1 (≈ 1.31 µM) | > 128 | 0.015 (≈ 0.0196 µM) | 16 (≈ 20.9 µM) | 0.1 (≈ 0.131 µM) | 0.015 (≈ 0.0196 µM) | 16 (≈ 20.9 µM)
CC[C@H]1OC(=O)[C@H](C)[C@@H](O[C@H]2C[C@@](C)(OC)[C@@H](O)[C@H](C)O2)[C@H](C)[C@@H](O[C@@H]2O[C@H](C)C[C@H](N(C)C)[C@H]2O)[C@](C)(OC/C=C/c2ccccc2)C[C@@H](C)C(=O)[C@H](C)[C@@H](O)[C@]1(C)O | 6.2 (≈ 7.29 µM) | > 100 | 16 (≈ 18.8 µM) | 4 (≈ 4.71 µM) | 32 (≈ 37.6 µM) | 0.06 (≈ 0.0706 µM) | 32 (≈ 37.6 µM) | 0.39 (≈ 0.459 µM) | 0.03 (≈ 0.0353 µM) | 4 (≈ 4.71 µM)
CC[C@H]1OC(=O)[C@H](C)C(=O)[C@H](C)[C@@H](O[C@@H]2O[C@H](C)C[C@H](N(C)C)[C@H]2O)[C@](C)(OCCNCc2ccccc2)C[C@@H](C)C(=O)[C@H](C)[C@@H](O)[C@]1(C)O | 1.56 (≈ 2.21 µM) | > 100 | 4 (≈ 5.66 µM) | 4 (≈ 5.66 µM) | > 64 | 0.25 (≈ 0.354 µM) | > 64 | 3.1 (≈ 4.39 µM) | 0.5 (≈ 0.707 µM) | 16 (≈ 22.6 µM)
CC[C@H]1OC(=O)[C@H](C)C(=O)[C@H](C)[C@@H](O[C@@H]2O[C@H](C)C[C@H](N(C)C)[C@H]2O)[C@](C)(OC/C=C/c2ccc3cccnc3c2)C[C@@H](C)C(=O)[C@H](C)[C@H]2NC(=O)O[C@@]21C | 0.05 (≈ 0.0653 µM) | > 100 | 1 (≈ 1.31 µM) | 0.5 (≈ 0.653 µM) | 4 (≈ 5.22 µM) | 0.03 (≈ 0.0392 µM) | > 128 | 0.05 (≈ 0.0653 µM) | 0.03 (≈ 0.0392 µM) | 4 (≈ 5.22 µM)
CC[C@H]1OC(=O)[C@H](C)C(=O)[C@H](C)[C@@H](O[C@@H]2O[C@H](C)C[C@H](N(C)C)[C@H]2O)[C@](C)(OC/C=C/c2cccnc2)C[C@@H](C)C(=O)[C@H](C)[C@H]2NC(=O)O[C@@]21C | 0.1 (≈ 0.14 µM) | > 100 | 0.5 (≈ 0.698 µM) | 0.5 (≈ 0.698 µM) | > 128 | 0.03 (≈ 0.0419 µM) | > 128 | 0.1 (≈ 0.14 µM) | 0.03 (≈ 0.0419 µM) | 8 (≈ 11.2 µM)
C=CCO[C@]1(C)C[C@@H](C)C(=O)[C@H](C)[C@H]2N(CCN(C)C)C(=O)O[C@]2(C)[C@@H](CC)OC(=O)[C@H](C)C(=O)[C@H](C)[C@H]1O[C@@H]1O[C@H](C)C[C@H](N(C)C)[C@H]1O | 6.2 (≈ 8.73 µM) | > 100 | 4 (≈ 5.63 µM) | 2 (≈ 2.82 µM) | > 128 | 1 (≈ 1.41 µM) | > 128 | 6.2 (≈ 8.73 µM) | 0.5 (≈ 0.704 µM) | 64 (≈ 90.2 µM)
CC[C@H]1OC(=O)[C@H](C)C(=O)[C@H](C)[C@@H](O[C@@H]2O[C@H](C)C[C@H](N(C)C)[C@H]2O)[C@](C)(OCCNCCCc2cnc3ccccc3c2)C[C@@H](C)C(=O)[C@H](C)[C@H]2NC(=O)O[C@@]21C | 0.39 (≈ 0.481 µM) | > 100 | 2 (≈ 2.47 µM) | 2 (≈ 2.47 µM) | 2 (≈ 2.47 µM) | 0.03 (≈ 0.037 µM) | > 100 | 0.2 (≈ 0.247 µM) | 0.03 (≈ 0.037 µM) | 4 (≈ 4.93 µM)
